Laboratory results published in the EternaBench riboswitch data.

Tested on: MS2 coat protein
Experiment: apparent Kd, MS2 coat protein; higher = weaker binding; RNA-MaP array
Method in brief: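 On an Illumina sequencing chip, sequenced DNA templates served for transcription of the designed RNAs, which were then bound at room temperature by fluorescently labeled MS2 coat protein at 1.5 nM to 3 μM, with or without input ligand. Apparent Kd is the median of the fits to each cluster's binding curve. Only designs measured on at least 10 clusters were kept.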

[1] = designed as: OFF switch for flavin mononucleotide, no ligand
[2] = ligand present: flavin mononucleotide, designed as: OFF switch for flavin mononucleotide
[3] = designed as: ON switch for flavin mononucleotide, no ligand
[4] = ligand present: flavin mononucleotide, designed as: ON switch for flavin mononucleotide
[5] = designed as: ON switch for theophylline, no ligand
[6] = ligand present: theophylline, designed as: ON switch for theophylline
[7] = designed as: ON switch for tryptophan, no ligand
[8] = ligand present: tryptophan, designed as: ON switch for tryptophan

| Sequence | apparent Kd [1] | apparent Kd [2] | apparent Kd [3] | apparent Kd [4] | also measured |
| --- | --- | --- | --- | --- | --- |
| GAUGCAACGCAGAAGGUAACCCAAUUAGGAGAUCUACAUGAGGAUCACCCAUGUAUUUGGAAAAUUAAGGAUAUGCCGAGGAUC | 14.7 nM | 19.5 nM | – | – | – |
| GAUUGGCUAGGAUAUACAGUGUCUAAGUCGACACCGUGAUAACAUGAGGAUCACCCAUGUAGAAGGAGCACAAA | 6.78 nM | 11.4 nM | – | – | – |
| GCACGAGUAAGACCUGACUUCAACAAUGAUACCAGACUAGUAAACGUCCCUUGGCAGCAUCAGACAUGAGGAUCACCCAUGUGGC | – | – | – | – | apparent Kd (designed as: OFF switch for theophylline, no ligand): 27 nM; apparent Kd (ligand present: theophylline, designed as: OFF switch for theophylline): 29.4 nM |
| GCAGGCGUUAAGAAGGUUCUCCCACAUGAGGAUCACCCAUGUUGACAUGCUAGAGUCAUUACAAGAAAGGAUAUUAGCGAAUUG | – | – | 114 nM | 25.8 nM | – |
| GCGGUCCACUUGGAUACCAGCAGAUUAAUAAACAUGAGGAUCACCCAUGUAAGCGCCUUGUGCCCUUGGCAGCCAGGGUGGUCAG | – | – | – | – | apparent Kd [5]: 83.8 nM; apparent Kd [6]: 46.3 nM |
| GCGUUGGCCACGGCCGCCACUCAGGUACCGCGCGUAGUGAACUUACAUGAGGAUCACCCAUGUCUGAGGACCGGGUGGCCGCCAC | – | – | – | – | apparent Kd [7]: 37.3 nM; apparent Kd [8]: 46.2 nM |
| GCUAGCGGUAAGAAGGCAUAGACCAAAACUUCAUGAGGAUAUUAUUUGCGGCAUUCGCUCCAAGGACAUGAGGAUCACCCAUGU | – | – | 15.4 nM | 16.3 nM | – |
| GCUCAGGAAGGAUAUACUGAAGCUAACAUGAGGAUCACCCAUGUCCUAGGUAAGUAUCUGGUAGAAGGUCCGCGUA | 24.9 nM | 32.5 nM | – | – | – |
| GGAAGUCAAGGAUAUACAUGAGGAUCACCCAUGUCAGGUGCCAAUUAUGUUCUAUAGUGUAGAAGGUGACAAUG | 112 nM | 183 nM | – | – | – |
| GGACCAAGGAGGGAGGAUAUCACAUACAAAACAUGAGGAUCACCCAUGUAGAAGAGACAAGAUACAGAGAAGGCCCAGAAAUAAAA | – | – | 14 nM | 9.27 nM | – |
| GGAUAACCGAAGAAGGAGGUUUGUAUGGAAUACCUAGGAUAUUCGCGAGCGUGGGCCACAUGAGGAUCACCCAUGUCGGCAGUU | 12.8 nM | 10.4 nM | – | – | – |
| GGCACACAUGAGGAUCACCCAUGUGGCGAUACCAGUUGAUGGUAAAACCCUUGGCAGCGCCAGUCACAUGCAGAUAGUUACUGAA | – | – | – | – | apparent Kd [5]: 13.9 nM; apparent Kd [6]: 16.5 nM |
| GGCGAUCAGUGAGGAUAUUCCGCGCAAAUACUAGAAGAAGGCACGUAUCAAGGGUUCAGAACAUGAGGAUCACCCAUGUCAAGC | – | – | 14 nM | 10.1 nM | – |
| GGCGUGUACACAGGAUAUGAUACAUGAGGAUCACCCAUGUUCGCGCUGGAUCUACGUGAGAACGAUCAGAAGGGUGCUGCAGGG | – | – | 398 nM | 229 nM | – |
| GGCUACAUGAGGAUCACCCAUGUUUCUCGUCGAGGACCGGUACGGCCGCCACUCGUUGUUGGGACUCAGUAUCAGUCGUUAGUUU | – | – | – | – | apparent Kd [7]: 25.5 nM; apparent Kd [8]: 57 nM |
| GGCUGACAUGAGGAUCACCCAUGUAGUGAUACCAGUAAGAGAAUAUACCCUUGGCAGCACAGGUAACAACUCGUCUCCAAAGUAA | – | – | – | – | apparent Kd [5]: 42.7 nM; apparent Kd [6]: 78.9 nM |
| GGGAAACAUGAGGAUCACCCAUGUGUACAUAAGUAAGGAUAUAGAAGAGGUGACAGUGGUCUAGAAGGUACAACAC | – | – | 65.6 nM | 46.4 nM | – |
| GGGAUGUUAGGAUAUGCUGGUUAAAAGAGAUUAAUACUCUAGCAGAAGGAACAUGAGGAUCACCCAUGUAGACA | 10.6 nM | 26.4 nM | – | – | – |
| GGGCCACAUAAGAAGGUGAGCCACAGCGGCGUUCAAGGAUAUUAUAGGUAACCCACCAGACAUGAGGAUCACCCAUGUAGUGUC | – | – | 36.7 nM | 25.2 nM | – |
| GGGUGAAGUGAGAAGGUUGGUGCUAGUUAAUUCAAAGGAUAUCAUUACUACGACAUGAGGAUCACCCAUGUAGCUGUACUGGAA | 14.3 nM | 12.4 nM | – | – | – |
| GGUACGGCAGGAUAUGGCCUGGACUACAUGAGGAUCACCCAUGUCUUGCAGAAUGUCUAGCCAGAAGGGCCAUGAA | 14.6 nM | 8.52 nM | – | – | – |
| GGUUAACAUGAGGAUCACCCAUGUCUUGAUACCAGUCGUUAUCUUGACCCUUGGCAGCAAGAUGACCGUUAGCAGCCGUCUUCUC | – | – | – | – | apparent Kd [5]: 13.2 nM; apparent Kd [6]: 19.5 nM |
| GUACAUUUUGCAGGAUAUGUUCAAUACAUGAGGAUCACCCAUGUUCCCUGCUCGGGUCGAGCAUAACAGAAGGGCACUAUAUGU | – | – | 28.9 nM | 12.1 nM | – |
| GUGAAACAUGAGGAUCACCCAUGUUAGGAUAUAGGUAACCUAGUACAUGAUCUGCUGGCUAGAAGGAACUGGAU | 14.2 nM | 11.5 nM | – | – | – |
| GUGCUACAUGAGGAUCACCCAUGUGUGUAACAACAAGGAUAUGAUGCUUUGCCCGAAAGGUCAGAAGGUGUACGGC | – | – | 12.9 nM | 11.1 nM | – |
| GUUUCGUCAGGAUAUGCUUAAGAAGUCUUCUCACCGGACUUGCAGAAGGGACAUGAGGAUCACCCAUGUGGUAA | 36.5 nM | 167 nM | – | – | – |
| GUUUUGGUACGAGGAUAUAAUGCCCUUGGAGAGUUAGAAGGCGUACGGGCUGUCCAUUAGAUACAUGAGGAUCACCCAUGUGAG | 14.7 nM | 12.2 nM | – | – | – |

| Sequence | apparent Kd [1] | apparent Kd [2] | apparent Kd [3] | apparent Kd [4] | also measured |
| --- | --- | --- | --- | --- | --- |
| UAAAGAUGUGCAGGAUAUUAGAAACGGCGGGAACUUAAAUUCAAACAUGAGGAUCACCCAUGUAAUAAGAAGGGCAAACUAAGA | 15.9 nM | 20.6 nM | – | – | – |
| UAACCGUGAGGAUAUACAUGAGGAUCACCCAUGUGGUUUUGCUGCGCACAUACUUUAUGUAGAAGGCACAACUG | 50 nM | 59.9 nM | – | – | – |
| UAAGACGGGCGAGGAUAUACGAACUGGGUCAAAGUAGAAGGCGCGAGUCAUUGUUAUAAUCCAACAUGAGGAUCACCCAUGUCU | – | – | 91.6 nM | 15.6 nM | – |
| UAAUGCAUAACAUGAGGAUCACCCAUGUAGUAAAAUGGUGGUUAGGAUAUAGCACGUGAAUCGACCUAGAAGGAACGUCCUUAC | 33.3 nM | 30 nM | – | – | – |
| UAAUUCAGGGAGAAGGUCUGAUCGUAACAUGCAGAAGGAUAUCCCAAUAACAUGAGGAUCACCCAUGUUUUGUUAUGCGUCAAC | – | – | 83 nM | 19.8 nM | – |
| UACCAAAUCACAGGAUAUGAGGCGCCAGCUAGGUCAGAAGGGUGACAUGAGGAUCACCCAUGUUCGCAGAAAAUAAUUGCUAAG | – | – | 688 nM | 678 nM | – |
| UACCUUAGCAACAUGAGGAUCACCCAUGUUUGGUGGCGAAUUAGAAGGGACAGCAUUUAUACAAGUCAGGAUAUAAUUUAGGGA | 16.5 nM | 11.6 nM | – | – | – |
| UACCUUAUGGAGAAGGCACGUCUCAGAGGAGCAACAUGAGGAUCACCCAUGUACCUGGGCUGAAGUGAGGAUAUCCAAAUCCCA | – | – | 14.4 nM | 7.18 nM | – |
| UACGGAGCUCAGAAGGGACACUGCGGAGAUAUGUCAGGAUAUGACUUCUUAUCGUGUGGUGACAUGAGGAUCACCCAUGUGCUU | 209 nM | 338 nM | – | – | – |
| UACGUGUUAGGAUAUCGAGUAGUAUGGCUGGCCUGCAAAACCGAGAAGGAACAUGAGGAUCACCCAUGUAUCUU | 8.05 nM | 11.3 nM | – | – | – |
| UACUUUGUAUGCAAGGAUAUCCAGGAUUCUACAUGAGGAUCACCCAUGUCAAAUACUAUGCAACGGGAGAAGGUGCAUAACAUCAU | – | – | 16.5 nM | 12.2 nM | – |
| UAGAGGUACGUUGGCGAACAUGAGGAUCACCCAUGUAAAUGAAGAAGGUGUGUUGCGCAAAACGACAAGGAUAUUCAAGACAUC | – | – | 83.4 nM | 50.7 nM | – |
| UAGCAUAGUACGGCCGCCACUCCUGGUUCCCGGCCGUGUGUAAGACAUGAGGAUCACCCAUGUAGGAGGACCGGGUAUCGCUUGC | – | – | – | – | apparent Kd [7]: 14 nM; apparent Kd [8]: 15.2 nM |
| UAUACUAAUGUCAGGAUAUUAUAAAGUAAGAUAUAUAAGAAGGGACAUGAGGAUCACCCAUGUGACAAGGACGA | 13.4 nM | 29.8 nM | – | – | – |
| UAUUAACAUGAGGAUCACCCAUGUUAUAGAGACCUAGGAUAUGCUUGCAUCCUCGCUCGUGCAGAAGGAGGUUUAU | – | – | 7.08 nM | 5.88 nM | – |
| UAUUGGAUGACAGGAUAUCUACGAAGAAGUUGACAUGAGGAUCACCCAUGUAGGGUGUGGAGCAUAGAGAAGGGUCAGAACCUC | 702 nM | 440 nM | – | – | – |
| UCAGUGGGUUCGGCCGCCACUUGAGUGAUGGUGCCUCAAUAAGUCUACAUGAGGAUCACCCAUGUAAGGACCGGGAAUUUUAUGG | – | – | – | – | apparent Kd (designed as: OFF switch for tryptophan, no ligand): 35.3 nM; apparent Kd (ligand present: tryptophan, designed as: OFF switch for tryptophan): 32.5 nM |
| UCCACACAUGAGGAUCACCCAUGUUGAGAUACCAGUAAACCAAAAUACCCUUGGCAGCUCCUACGCUCUUACAGCGGGAAUAUCC | – | – | – | – | apparent Kd [5]: 15.8 nM; apparent Kd [6]: 23.1 nM |
| UCCAGACAUGAGGAUCACCCAUGUUCAUGCCUCGGAGGAUAUCUAUGGGUGGAGGACUUUAGAGAAGGCCGAUCCG | – | – | 674 nM | 458 nM | – |
| UCCUUACACAUGAGGAUCACCCAUGUAUCCACAGGUUGAGGGCAGGAUAUACAUAAUUUGACCUUGUAGAAGGGCCUGACAAAA | 213 nM | 103 nM | – | – | – |
| UCGAUACCUCUAAUGAAGACAUGAGGAUCACCCAUGUUUAACAGAAGGUAGUCGGGAAGAUAGACUAAGGAUAUGUUGCAGGUG | 9.63 nM | 24.3 nM | – | – | – |
| UCGCUGUAAGGAUAUACUCCGUUACUGUGUUAUAACGGACCGUAGAAGGUACAUGAGGAUCACCCAUGUGAAGU | 11.1 nM | 17.8 nM | – | – | – |
| UCGGAUACUGUAGGAUAUCGACCAAAUUUUCCUCGAGAAGGACAUCUAUAUAUAGAGAACAUGAGGAUCACCCAUGUGUUUUUG | 15 nM | 15.2 nM | – | – | – |
| UCUAAACAUGAGGAUCACCCAUGUGAUUUACUCGCAGGAUAUGAGAGCUUGCACACGCAAUCAGAAGGGCGUCGAA | – | – | 36.6 nM | 28.7 nM | – |
| UCUAGUGCAUAGGAUAUCAUGGUUCAUUAGUACUGAGAAGGAUGCACAUGAGGAUCACCCAUGUUCUCUGACAG | 26.2 nM | 80.5 nM | – | – | – |
| UCUUGACAUGAGGAUCACCCAUGUCACAUUUCUAGAGGAUAUAUACAUGUUGAUCUCUGUAUAGAAGGCUAAGUCG | – | – | 18.5 nM | 11.7 nM | – |
| UGAUCAGAACAGAAGGAGUAGUCUGCCUUGCUACUAGGAUAUGUUACAUGAGGAUCACCCAUGUGUUUAGGAUUGCCAUAAAGG | – | – | 13.1 nM | 9.08 nM | – |
